Compound activity (PubChem BioAssay)
HDAC3 inhib: HDAC3 deacetylase inhibitors, primary screen, biochemical, fluorescence, cell-free homogeneous. Histone deacetylase 3 (Homo sapiens), O15379. recombinant HDAC3, fluorogenic peptide/trypsin coupled. inhibition, % at 8.3 µM. 320,000 tested, 0.15% active. AID 2718, 2010; in the data active means inhibition above about 26%, passing the limit was not always enough; inconclusive means no clear call, values can overlap the other calls
LANA-H2B inh: blockers of LANA interaction with H2A/H2B – biochemical, FP readout, HTS, primary screen. 320,000 tested, 0.6% active. inhibition, % (test concentration not listed). cell-free LANA-H2A/H2B peptide, fluorescence polarization; in the data active means inhibition mostly above about 10%, no sharp cut-off; inactive means mostly below about 6.7%
Target sequence (Q9QR71 whole entry, looked up): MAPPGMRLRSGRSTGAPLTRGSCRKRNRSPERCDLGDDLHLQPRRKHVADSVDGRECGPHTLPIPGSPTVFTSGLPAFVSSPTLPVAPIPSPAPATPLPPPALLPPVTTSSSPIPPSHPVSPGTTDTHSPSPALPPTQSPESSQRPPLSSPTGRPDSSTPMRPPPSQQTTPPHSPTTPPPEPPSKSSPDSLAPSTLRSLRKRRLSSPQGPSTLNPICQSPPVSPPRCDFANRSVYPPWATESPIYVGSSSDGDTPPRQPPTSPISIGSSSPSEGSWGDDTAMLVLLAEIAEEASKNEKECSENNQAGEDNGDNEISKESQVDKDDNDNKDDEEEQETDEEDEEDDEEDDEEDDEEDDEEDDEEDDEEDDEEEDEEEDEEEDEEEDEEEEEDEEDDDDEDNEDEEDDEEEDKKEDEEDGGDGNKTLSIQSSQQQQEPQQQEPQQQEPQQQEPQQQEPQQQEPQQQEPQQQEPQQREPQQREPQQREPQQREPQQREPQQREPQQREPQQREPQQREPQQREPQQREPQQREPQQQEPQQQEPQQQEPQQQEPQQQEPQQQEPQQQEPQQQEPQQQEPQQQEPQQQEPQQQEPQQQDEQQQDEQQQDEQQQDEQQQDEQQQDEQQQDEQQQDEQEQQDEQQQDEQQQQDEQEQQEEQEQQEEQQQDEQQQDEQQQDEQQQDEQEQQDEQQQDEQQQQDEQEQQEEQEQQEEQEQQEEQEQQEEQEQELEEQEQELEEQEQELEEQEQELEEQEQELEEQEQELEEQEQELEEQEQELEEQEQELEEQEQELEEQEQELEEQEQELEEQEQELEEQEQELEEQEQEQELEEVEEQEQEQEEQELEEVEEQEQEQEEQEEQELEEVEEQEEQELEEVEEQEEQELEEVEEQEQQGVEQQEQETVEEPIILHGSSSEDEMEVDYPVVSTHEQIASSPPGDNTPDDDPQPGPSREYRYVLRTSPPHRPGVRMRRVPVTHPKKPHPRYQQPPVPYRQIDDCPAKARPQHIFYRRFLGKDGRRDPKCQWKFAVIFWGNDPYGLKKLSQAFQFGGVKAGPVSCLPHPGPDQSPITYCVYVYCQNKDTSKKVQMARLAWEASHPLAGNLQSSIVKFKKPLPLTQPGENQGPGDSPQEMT
Runt-CBFb FRET: inhibitors of RUNX1 Runt–CBFb binding, primary screen, biochemical, FRET, Cerulean-Runt, Venus-CBFb, uHTS. Cerulean-Runt/Venus-CBFb FRET ratio 530/480, 1 h. inhibition, % at 20 µM. Runt-related transcription factor 1 (Homo sapiens) + Core-binding factor subunit beta …. 220,000 tested, 0.46% active;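 active means inhibition over about 50% at 20 µM in the single-dose screen, limit read from the data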;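 further: 0% = DMSO wells and 100% = excess unlabeled CBFb competitor control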
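System: Cerulean-labeled Runt domain protein | Quantity: 100 nM of each labeled protein | Schedule: 1 h compound exposure, room temperature | Detection: Fluorescence energy transfer, 422 nm excitation, 530/480 nm emission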
RanGTP-Imp inh: inhibitors of RanGTP-importin-beta interaction, primary screen, biochemical, FRET, CFP-Ran, YFP-importin-beta, homogeneous; 300,000 tested, 1.1% active; inhibition, % (no concentration beside the values); cell-free CFP-Ran/YFP-importin-beta FRET ratio;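 active means more than half of the replicate wells show a fall in the fluorescence ratio signal beyond about 16%, limit read from the data, passing the limit was not always enough; inconclusive means exactly half of the replicate wells pass the set limit; inactive means fewer than half of replicates pass the limit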;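 further: 0% = DMSO wells and 100% = Ran loaded with GDP instead of GTP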
CaV13 ICDI inh: Primary screen for inhibitors of IQ motif and Ca2+-dependent inactivation inhibitor domain binding in CACNA1D, Förster resonance energy transfer in living cells, … | HEK cells, CFP/YFP FRET ICDI-IQ, plate reader, 10 min; percent FRET-ratio fall versus neutral wells | inhibition, % at 12.3 µM | 340,000 tested, 0.098% active | AID 743397;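 active means mean replicate inhibition of at least 30% and at least 1% of replicates passing that level; inconclusive means only one of the two criteria is met; inactive means neither criterion is met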;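 further: 0% = median of the neutral control wells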
Runt-SMMHC FRET: inhibitors of RUNX1 Runt–CBFb-SMMHC binding, primary screen, biochemical, FRET, Cerulean-Runt, Venus-CBFb-SMMHC, uHTS; Runt-related transcription factor 1 (Homo sapiens) + Core-binding factor subunit beta …; Cerulean-Runt/Venus-CBFb-SMMHC FRET ratio 530/480, 1 h; inhibition, % at 20 µM; 220,000 tested, 0.74% active; AID 1434, 2008;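 active means mean inhibition across duplicate retests at 20 µM reaching about 50%, limit read from the data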;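 further: 0% = DMSO wells and 100% = wells with excess untagged CBFb-SMMHC; inhibitors lower the FRET ratio by blocking Runt binding to CBFb-SMMHC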
YIC FRET counter: YIC intramolecular FRET probe signal interference, dose response, counter-screen for RanGTP-importin-beta inhibitor project, biochemical, fluorescence FRET. Purified YIC probe, intramolecular FRET ratio YFP/CFP. IC50, µM. 1,000 tested, 40% active. shares compounds with RanGTP-Imp inh. AID 435026, 2010;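 active means fitted half-maximal inhibitory concentration no more than tenfold above the top dose tested; inconclusive means flat fit with 30 to 70% activity, or poor fit; inactive means half-maximal concentration beyond tenfold above the top dose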
* hit, by the source's call; ? = inconclusive; · = no result shown. Rows were chosen to be rich in hits. Some 1.9% of all compounds tested hit in one or more screens of this group.

SMILES	HDAC3 inhib	LANA-H2B inh	Runt-CBFb FRET	RanGTP-Imp inh	CaV13 ICDI inh	Runt-SMMHC FRET	YIC FRET counter
CCc1ccc(C(=O)CSc2ncn[nH]2)cc1	13	-2	1	18*	-3	-3	>50
COc1cc(C2C3CN(C)CC=C3C(C#N)=C(N)C2(C#N)C#N)ccc1OC(C)C (stereo not given)	8	5	88*	39*	-6	39	3.3*
O=c1cc(O)c2ccc(O)cc2o1	1	-4	-1	0	·	-4	·
COc1ccc(-n2c(C)cc(/C=C3/SC(=S)N(C)C3=O)c2C)cc1	0	-5	-7	23*	-3	-51	>50
O=S(=O)(Nc1nc2ccccc2nc1-[n+]1cccc(N=C([O-])c2ccccc2Cl)c1)c1ccccc1	-2	3	48	24*	·	75*	6.7*
CCc1ccc(C(=O)NNC(=O)c2c(CC)noc2C)cc1	-2	0	·	6	·	·	·
Fc1ccccc1N1CCN(c2nc3ccccc3n3nnnc23)CC1	-4	1	13	17*	-6	22	27*
CCCCC(=O)Nc1ccc(NC(=O)C(C)C)cn1	-4	1	-2	-2	-4	-2	·
CC(C)CCNC(=O)C(c1ccco1)N(Cc1ccc(F)cc1)C(=O)c1snc(C(N)=O)c1N (stereo not given)	0	0	-2	29*	-7	0	>50
CCOC(=O)c1c(NC(=O)c2cccc(N3C(=O)CCC3=O)c2)sc2c1CCN(CC)C2	11	0	·	21*	·	·	>50
O=C(Cc1c2ccccc2nc2ccccc12)c1ccccc1	-21	8	126*	22*	-4	115*	>50
CCc1c(O)cc2n(c1=O)-c1ccc(Cl)cc1C2(C)C	1	-4	-2	-3	·	-1	·
COc1cccc2oc3cc(C#CC4(O)CCCCC4)ccc3c(=O)c12	-7	1	·	2	-3	·	·
N#C/C(=C/c1ccc(N2CCOCC2)o1)C(=O)Nc1ccccc1	·	·	13	31*	14	-70	15*
Cc1ccc(CN(c2ccc(C(=O)NCc3ccc4c(c3)OCO4)cc2)S(C)(=O)=O)cc1	-1	-13	1	-2	-6	0	·
N=c1oc2ccccc2cc1-c1nc(-c2ccc(Cl)cc2)cs1	-3	-2	-46	17*	-4	-150	32*
CCC(=O)c1cc2c(C)cc(=O)oc2c(C)c1O	6	-2	27	2	·	65	·
N#C/C(=C\c1ccc(N2CCOCC2)o1)C(=O)NC1CCCCC1	5	-20	4	31*	-2	10	3.9*
COCC(=O)Nc1nnc(COc2ccc(Cl)cc2)s1	-11	4	0	26*	-5	-4	>50
Cc1c(CC(=O)N2CCN(C(=O)C3COc4ccccc4O3)CC2)c(=O)oc2c(C)c(O)ccc12 (stereo not given)	-2	-4	·	24*	-2	·	14*
O=S(=O)(NC(=S)NC1CCCCC1)c1cccs1	-2	3	0	-3	-3	-1	·
C=CCCC(=O)N1CCC(n2nccc2NC(=O)c2ccc(OC)cc2)CC1	-1	-1	·	-1	-7	·	·
COc1ccc(N(C(=O)c2cccnc2)S(=O)(=O)c2ccc(F)cc2)cc1	-2	5	·	6	4	·	·
CCCN1CC(O)=C(C#N)C1=O	-3	3	0	24*	·	1	>50
CC1(C)CC(=O)C=C(Nc2ccccc2O)C1	0	-1	0	16*	-5	0	>50
SMILES	HDAC3 inhib	LANA-H2B inh	Runt-CBFb FRET	RanGTP-Imp inh	CaV13 ICDI inh	Runt-SMMHC FRET	YIC FRET counter
COc1ccc(/C=C2\SC(=S)N(CC(=O)OCC(=O)Nc3ccc(C)cc3Cl)C2=O)cc1	13	-1	-12	18*	-2	-31	>50
COC(=O)c1ccc(CNC(=O)Cn2cnc3c(NCc4ccccc4)ncnc32)cc1	·	·	·	·	-10	·	·
CCS(=O)(=O)c1nc(S(=O)(=O)c2ccc(C)cc2)c(NCc2ccccn2)s1	-6	5	8	16*	-1	-4	>50
CCCCn1c(N)c(N(CCOC)C(=O)CN2c3ccccc3CC2C)c(=O)[nH]c1=O (stereo not given)	3	-3	33	38*	-18	31	>50
CCOC(=O)c1ccc(NC(=O)C2(c3ccccc3)CCOCC2)cc1	1	0	-3	8	·	2	·
COc1ccc(C(=O)N/N=C/c2ccc(OC(=O)c3cccs3)cc2)cc1	-2	-4	0	0	-5	-2	·
COc1cc2c(cc1OC)CN(Cc1cc(=O)oc3cc(C)c(Cl)cc13)CC2	-7	1	-18	23*	-3	-41	>50
CC(=O)C1=CCC(c2ccccc2)N(S(C)(=O)=O)C1 (stereo not given)	·	·	·	·	-5	·	·
CC(c1ccon1)N(C)Cc1c(C(=O)N(C)Cc2ccccc2)nc2ccccn12 (stereo not given)	2	-7	0	·	-7	5	·
COc1cc(CNCCc2ccccc2)ccc1OCC(=O)NC(C)(C)C	1	-4	0	10	-6	-3	·
Cc1cccc(N2CCN(C(=O)C3COc4ccccc4O3)CC2)c1C (stereo not given)	5	-4	1	26*	-18	-4	>50
COc1ccc(C(CNC(=O)c2ccc(S(=O)(=O)N3CCCC3)cc2)N(C)C)cc1OC (stereo not given)	-3	-1	-1	8	-3	3	·
N#CC1=C(N)Oc2cc3c(cc2C1c1ccc(Cl)cc1)OCO3 (stereo not given)	4	1	0	29*	-10	3	>50
COc1cc(/C=C2\CCCc3c2nc2ccccc2c3C(=O)O)cc(Br)c1O	4	-3	·	0	-5	·	·
COc1ccc(NC2CCCN(C(=O)c3c(C)noc3C)C2)cc1 (stereo not given)	10	3	·	-1	·	·	·
CN(Cc1ccccc1)C(=S)Nc1ccc2nc3n(c(=O)c2c1)CCCCC3	-1	-2	2	5	2	3	·
CN1CCN(C(=O)c2ccccc2Nc2ccc(SC(F)F)cc2)CC1	2	3	0	19*	-1	2	>50
